Reference: ChEMBL document CHEMBL2010803, “Novel NSAID 1-acyl-4-cycloalkyl/arylsemicarbazides and 1-acyl-5-benzyloxy/hydroxy carbamoylcarbazides as potential anticancer agents and antioxidants” (Eur J Med Chem, 2012)
The source made the active and inactive calls. The rule behind the calls is not given here.

How the values were obtained:
Vaccinia virus = assay: Antiviral activity against Vaccinia virus infected in human lung fibroblast assessed as inhibition of virus-induced cytopathic effect at 0.32 to 100 uM; type: functional, organism-based; conditions: Orthopoxvirus vaccinia
Influenza B virus = assay: Antiviral activity against Influenza B virus infected in MDCK cells assessed as inhibition of virus-induced cytopathic effect at 0.32 to 100 uM; type: functional, organism-based
In short: (§1)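 Confluent MDCK monolayers were infected in the presence of the compound at 100, 40, 8, 1.6 and 0.32 μM. Viral cytopathicity was scored once it was complete in untreated infected control cultures.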

Punta Toro virus = assay: Antiviral activity against Punta Toro virus infected in african green monkey Vero cells assessed as inhibition of virus-induced cytopathic effect at 0.32 to 100 uM; type: functional, organism-based
In short: (§2)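 Confluent cell cultures were infected with 100 CCID50 of virus in the presence of test compound at 100, 40, 8, 1.6 and 0.32 μM. Cytopathic effect was scored once it was complete in untreated infected controls.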

Influenza A virus [1] = assay: Antiviral activity against Influenza A virus H3N2 infected in MDCK cells assessed as inhibition of virus-induced cytopathic effect at 0.32 to 100 uM; type: functional, organism-based; in short: as §1
[2] = tested on: Respiratory syncytial virus; assay: Antiviral activity against RSV infected in human cervix carcinoma cells assessed as inhibition of virus-induced cytopathic effect at 0.32 to 100 uM; type: functional, organism-based; in short: as §2
[3] = tested on: Vesicular stomatitis virus; assay: Antiviral activity against Vesicular stomatitis virus infected in human cervix carcinoma cells assessed as inhibition of virus-induced cytopathic effect at 0.32 to 100 uM; type: functional, organism-based
In short: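 Confluent human cervix carcinoma (HeLa) cultures received 100 CCID50 of VSV together with the compound at 100, 40, 8, 1.6 or 0.32 μM. Cytopathicity was read at the point of full CPE in infected, untreated control wells.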

HaCaT = assay: Cytostatic activity against human HaCaT cells after 72 hrs by MTT assay; type: ADME, cell-based
In short: (§3)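 Monolayers in DMEM with 10% FBS, 2 mM L-glutamine and penicillin/streptomycin, 37 °C, 5% CO2. Seeded at 1–3 × 10^4 cells/ml, then compound added in tenfold dilutions (10⁻⁸–10⁻⁴ M) for 72 h. MTT read at 570 nm; percent growth taken against time-zero and untreated controls. IC50 by linear regression; quadruplicate, at least two experiments.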

Glycine max = assay: Inhibition of soybean LOX assessed as conversion of sodium linoleate to 13- hydroperoxylinoleic acid at 100 uM
[4] = tested on: Human immunodeficiency virus 1; assay: Antiviral activity against HIV1 3B infected in human CEM cells assessed as inhibition of virus-induced CEM giant cell formation at 0.32 to 100 uM after 4 days; type: functional, organism-based; conditions: CCRF-CEM
In short: (§4)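 CEM cells (~3 × 10^5 cells/cm³) exposed to 100 CCID50/ml of virus and seeded into wells holding compound dilutions. Incubated 4 days at 37 °C, then giant cell formation examined microscopically.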

[5] = tested on: Vesicular stomatitis virus; assay: Antiviral activity against VSV infected in human lung fibroblast assessed as inhibition of virus-induced cytopathic effect at 0.32 to 100 uM; type: functional, organism-based
Human alphaherpesvirus 2 = assay: Antiviral activity against HSV2 G infected in human lung fibroblast assessed as inhibition of virus-induced cytopathic effect at 0.32 to 100 uM; type: functional, organism-based; conditions: strain G; in short: as §2
L1210 = assay: Cytostatic activity against mouse L1210 cells after 2 days by coulter counter analysis; type: functional, cell-based; conditions: L1210, 48 h
In short: (§5)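 300,000–500,000 cells/ml mixed 1:1 with compound dilutions and incubated at 37 °C for 2 days (L1210) or 3 days (CEM, HeLa). Cell number counted with a Coulter counter; HeLa trypsinized before counting.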

Sindbis virus = assay: Antiviral activity against Sindbis virus infected in african green monkey Vero cells assessed as inhibition of virus-induced cytopathic effect at 0.32 to 100 uM; type: functional, organism-based; in short: as §2
Human respirovirus 3 = assay: Antiviral activity against Parainfluenza virus 3 infected in african green monkey Vero cells assessed as inhibition of virus-induced cytopathic effect at 0.32 to 100 uM; type: functional, organism-based; in short: as §2
[6] = tested on: Mammalian orthoreovirus 1; assay: Antiviral activity against Reovirus-1 infected in african green monkey Vero cells assessed as inhibition of virus-induced cytopathic effect at 0.32 to 100 uM; type: functional, organism-based; in short: as §2
CCRF-CEM = assay: Cytostatic activity against human CEM cells after 3 days by coulter counter analysis; type: functional, cell-based; conditions: 72 h; in short: as §5
Felid alphaherpesvirus 1 = assay: Antiviral activity against Feline herpesvirus infected in feline CRFK cells assessed as inhibition of virus-induced cytopathic effect at 0.32 to 100 uM; type: functional, organism-based; in short: as §2
HCT-116 = assay: Cytostatic activity against human HCT116 cells after 72 hrs by MTT assay; type: functional, cell-based; conditions: HCT-116, 72 h; in short: as §3
HeLa = assay: Cytostatic activity against human HeLa cells after 3 days by coulter counter analysis; type: functional, cell-based; conditions: 72 h; in short: as §5
Coxsackievirus B4 [7] = assay: Antiviral activity against Coxsackievirus B4 infected in human cervix carcinoma cells assessed as inhibition of virus-induced cytopathic effect at 0.32 to 100 uM; type: functional, organism-based; in short: as §2
[8] = tested on: Radical scavenging activity; assay: Antioxidant activity assessed as DPPH free radical scavenging activity at 100 uM after 20 mins by spectrophotometric analysis; type: functional
In short: (§6)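 0.05 mM DPPH in absolute ethanol mixed with an equal volume of compound in DMSO (final 100 μM). Shaken and left 20 or 60 min, then absorbance read at 517 nm and percent activity calculated. Three replicates, averaged.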

MCF7 = assay: Cytostatic activity against human MCF7 cells after 72 hrs by MTT assay; type: functional, cell-based; conditions: MCF7, 72 h; in short: as §3
Feline coronavirus = assay: Antiviral activity against Feline coronavirus infected in feline CRFK cells assessed as inhibition of virus-induced cytopathic effect at 0.32 to 100 uM; type: functional, organism-based; in short: as §2
Coxsackievirus B4 [9] = assay: Antiviral activity against Coxsackievirus B4 infected in african green monkey Vero cells assessed as inhibition of virus-induced cytopathic effect at 0.32 to 100 uM; type: functional, organism-based; in short: as §2
[10] = tested on: Radical scavenging activity; assay: Antioxidant activity assessed as DPPH free radical scavenging activity at 100 uM after 60 mins by spectrophotometric analysis; type: functional; in short: as §6
[11] = Antioxidant activity assessed as inhibition of AAPH-induced linoleic acid lipid peroxidation by measuring conjugated diene hydroperoxide level; type: functional; design: concentration or dose not given beside the values
In short: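 Linoleic acid sodium salt (10 μL of 16 mM) in 0.05 M phosphate buffer pH 7.4 at 37 °C. Oxidation started under air with 50 μL of 40 mM AAPH. Conjugated diene hydroperoxide formation followed as absorbance rise at 234 nm; control contains the same DMSO level. At least triplicate.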

[12] = tested on: Human immunodeficiency virus 2; assay: Antiviral activity against HIV2 ROD infected in human CEM cells assessed as inhibition of virus-induced CEM giant cell formation at 0.32 to 100 uM after 4 days; type: functional, organism-based; conditions: ISOLATE ROD, CCRF-CEM; in short: as §4
Human alphaherpesvirus 1 = assay: Antiviral activity against HSV1 KOS infected in human lung fibroblast assessed as inhibition of virus-induced cytopathic effect at 0.32 to 100 uM; type: functional, organism-based; in short: as §2
Influenza A virus [13] = assay: Antiviral activity against Influenza A virus H1N1 infected in MDCK cells assessed as inhibition of virus-induced cytopathic effect at 0.32 to 100 uM; type: functional, organism-based; in short: as §1
NCI-H460 = assay: Cytostatic activity against human NCI-H460 cells after 72 hrs by MTT assay; type: functional, cell-based; conditions: NCI-H460, 72 h; in short: as §3
[14] = dose or concentration not given here

CC(C(=O)NNC(=O)NCCc1ccccc1)c1cccc(Cc2ccccc2)c1 (configuration not stated)
inhibition (Vaccinia virus): inactive
inhibition (Influenza B virus): inactive
inhibition (Punta Toro virus): inactive
inhibition (Influenza A virus [1]): inactive
inhibition [2]: inactive
inhibition [3]: inactive
IC50 (HaCaT): 16 µM
inhibition (Glycine max): 17%
inhibition [4]: inactive
inhibition [5]: inactive
inhibition (Human alphaherpesvirus 2): inactive
IC50 (L1210): 31 µM
inhibition (Sindbis virus): inactive
inhibition (Human respirovirus 3): inactive
inhibition [6]: inactive
IC50 (CCRF-CEM): 29 µM
inhibition (Felid alphaherpesvirus 1): inactive
IC50 (HCT-116): 20 µM
IC50 (HeLa): 58 µM
inhibition (Coxsackievirus B4 [7]): inactive
Activity [8]: 8%
IC50 (MCF7): 15 µM
inhibition (Feline coronavirus): inactive
inhibition (Coxsackievirus B4 [9]): inactive
Activity [10]: 15%
inhibition [11, 14]: 71%
inhibition [12]: inactive
inhibition (Human alphaherpesvirus 1): inactive
inhibition (Influenza A virus [13]): inactive
IC50 (NCI-H460): 22 µM

CC(C(=O)NNC(=O)NCc1ccccc1)c1cccc(Cc2ccccc2)c1 (configuration not stated)
inhibition (Vaccinia virus): inactive
inhibition (Influenza B virus): inactive
inhibition (Punta Toro virus): inactive
inhibition (Influenza A virus [1]): inactive
inhibition [2]: inactive
inhibition [3]: inactive
IC50 (HaCaT): 25 µM
inhibition (Glycine max): inactive
inhibition [4]: inactive
inhibition [5]: inactive
inhibition (Human alphaherpesvirus 2): inactive
IC50 (L1210): 31 µM
inhibition (Sindbis virus): inactive
inhibition (Human respirovirus 3): inactive
inhibition [6]: inactive
IC50 (CCRF-CEM): 49 µM
inhibition (Felid alphaherpesvirus 1): inactive
IC50 (HCT-116): 24 µM
IC50 (HeLa): 94 µM
inhibition (Coxsackievirus B4 [7]): inactive
Activity [8]: 3%
IC50 (MCF7): 12 µM
inhibition (Feline coronavirus): inactive
inhibition (Coxsackievirus B4 [9]): inactive
Activity [10]: 9%
inhibition [11, 14]: 48%
inhibition [12]: inactive
inhibition (Human alphaherpesvirus 1): inactive
inhibition (Influenza A virus [13]): inactive
IC50 (NCI-H460): 28 µM

CC(C(=O)NNC(=O)NC1CCCC1)c1cccc(Oc2ccccc2)c1 (configuration not stated)
inhibition (Vaccinia virus): inactive
inhibition (Influenza B virus): inactive
inhibition (Punta Toro virus): inactive
inhibition (Influenza A virus [1]): inactive
inhibition [2]: inactive
inhibition [3]: inactive
IC50 (HaCaT): 18 µM
inhibition (Glycine max): inactive
inhibition [4]: inactive
inhibition [5]: inactive
inhibition (Human alphaherpesvirus 2): inactive
IC50 (L1210): 55 µM
inhibition (Sindbis virus): inactive
inhibition (Human respirovirus 3): inactive
inhibition [6]: inactive
IC50 (CCRF-CEM): 73 µM
inhibition (Felid alphaherpesvirus 1): inactive
IC50 (HCT-116): 36 µM
IC50 (HeLa): 39 µM
inhibition (Coxsackievirus B4 [7]): inactive
Activity [8]: 16%
IC50 (MCF7): 20 µM
inhibition (Feline coronavirus): inactive
inhibition (Coxsackievirus B4 [9]): inactive
Activity [10]: 19%
inhibition [11, 14]: 21%
inhibition [12]: inactive
inhibition (Human alphaherpesvirus 1): inactive
inhibition (Influenza A virus [13]): inactive
IC50 (NCI-H460): 33 µM

CC(C)Cc1ccc(C(C)C(=O)NNC(=O)NC(c2ccccc2)c2ccccc2)cc1 (configuration not stated)
inhibition (Vaccinia virus): inactive
inhibition (Influenza B virus): inactive
inhibition (Punta Toro virus): inactive
inhibition (Influenza A virus [1]): inactive
inhibition [2]: inactive
inhibition [3]: inactive
IC50 (HaCaT): 13 µM
inhibition (Glycine max): 46%
inhibition [4]: inactive
inhibition [5]: inactive
inhibition (Human alphaherpesvirus 2): inactive
IC50 (L1210): 20 µM
inhibition (Sindbis virus): inactive
inhibition (Human respirovirus 3): inactive
inhibition [6]: inactive
IC50 (CCRF-CEM): 23 µM
inhibition (Felid alphaherpesvirus 1): inactive
IC50 (HCT-116): 13 µM
inhibition (Coxsackievirus B4 [7]): inactive
Activity [8]: inactive
IC50 (MCF7): 6 µM
inhibition (Feline coronavirus): inactive
inhibition (Coxsackievirus B4 [9]): inactive
Activity [10]: inactive
inhibition [11, 14]: 74%
inhibition [12]: inactive
inhibition (Human alphaherpesvirus 1): inactive
inhibition (Influenza A virus [13]): inactive
IC50 (NCI-H460): 16 µM

CC(C(=O)NNC(=O)NCC1CCCCC1)c1cccc(Cc2ccccc2)c1 (configuration not stated)
inhibition (Vaccinia virus): inactive
inhibition (Influenza B virus): inactive
inhibition (Punta Toro virus): inactive
inhibition (Influenza A virus [1]): inactive
inhibition [2]: inactive
inhibition [3]: inactive
IC50 (HaCaT): 12 µM
inhibition (Glycine max): 9%
inhibition [4]: inactive
inhibition [5]: inactive
inhibition (Human alphaherpesvirus 2): inactive
IC50 (L1210): 22 µM
inhibition (Sindbis virus): inactive
inhibition (Human respirovirus 3): inactive
inhibition [6]: inactive
IC50 (CCRF-CEM): 20 µM
inhibition (Felid alphaherpesvirus 1): inactive
IC50 (HCT-116): 16 µM
inhibition (Coxsackievirus B4 [7]): inactive
Activity [8]: 5%
IC50 (MCF7): 18 µM
inhibition (Feline coronavirus): inactive
inhibition (Coxsackievirus B4 [9]): inactive
Activity [10]: 12%
inhibition [11, 14]: 61%
inhibition [12]: inactive
inhibition (Human alphaherpesvirus 1): inactive
inhibition (Influenza A virus [13]): inactive
IC50 (NCI-H460): 18 µM

CC(C(=O)NNC(=O)NC1CCCC1)c1cccc(Cc2ccccc2)c1 (configuration not stated)
inhibition (Vaccinia virus): inactive
inhibition (Influenza B virus): inactive
inhibition (Punta Toro virus): inactive
inhibition (Influenza A virus [1]): inactive
inhibition [2]: inactive
inhibition [3]: inactive
IC50 (HaCaT): 50 µM
inhibition (Glycine max): inactive
inhibition [4]: inactive
inhibition [5]: inactive
inhibition (Human alphaherpesvirus 2): inactive
inhibition (Sindbis virus): inactive
inhibition (Human respirovirus 3): inactive
inhibition [6]: inactive
IC50 (CCRF-CEM): 66 µM
inhibition (Felid alphaherpesvirus 1): inactive
IC50 (HCT-116): 33 µM
IC50 (HeLa): 43 µM
inhibition (Coxsackievirus B4 [7]): inactive
Activity [8]: 4%
IC50 (MCF7): 19 µM
inhibition (Feline coronavirus): inactive
inhibition (Coxsackievirus B4 [9]): inactive
Activity [10]: 12%
inhibition [11]: inactive
inhibition [12]: inactive
inhibition (Human alphaherpesvirus 1): inactive
inhibition (Influenza A virus [13]): inactive
IC50 (NCI-H460): 38 µM
